According to PMC3060995 (Peptides, 2011):

How the values were obtained:
[1] = tested on: food intake in freely-feeding rats; test: 3-h IV infusion at dark onset, food intake in non-food-deprived rats; format: in vivo, rat (male Sprague-Dawley)
Summary of the method: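 Male Sprague-Dawley rats (350–500 g), housed individually on a 12:12-h light-dark cycle, had ad libitum ground chow. They were jugular-catheterised and tethered to infusion swivels. Each received a single 3-h jugular infusion per day of test compound or vehicle (0.15 M NaCl, 0.1% BSA). Food intake was recorded continuously from bowl weight. Rats with non-patent catheters (Brevital test) were excluded. Analysis used repeated-measures ANOVA with paired t-tests.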

[2] = tested on: food intake in freely-feeding rats; details: cited from earlier work
[3] = 15 pmol/kg/min, 3-h IV infusion at dark onset, vs vehicle, 11–15 rats

Substance	effect on food intake [1, 3]	effect on food intake ([1]; 50 pmol/kg/min, 3-h IV infusion at dark onset, vs vehicle, 11–16 rats)	effect on food intake ([1]; 150 pmol/kg/min, 3-h IV infusion at dark onset, vs vehicle, 11–16 rats)	approximate mean effective dose for inhibition of food intake ([2]; 3-h IV infusion at dark onset, rats, previously determined) [pmol/kg/min]	potency in reducing food intake relative to PYY(1–36)-NH2 ([2]; 3-h IV infusion during the early dark period, freely-feeding rats)	reduction of 3-h food intake ([1]; 15 pmol/kg/min, 3-h jugular vein infusion beginning 15 min before dark onset, vs vehicle, 11–16 rats, group means) [%]	inhibition of 3-h food intake ([1]; 50 pmol/kg/min, 3-h jugular vein infusion beginning 15 min before dark onset, vs vehicle, 11–16 rats, group means) [%]	relative anorexigenic potency (comparison between PYY forms) ([1]; 3-h IV infusion at dark onset, rats)
peptide YY(1–36)-amide [PYY(1–36)-NH2]	significantly smaller effect	similarly reduced food in a dose-dependent manner	similarly reduced food in a dose-dependent manner					
peptide YY(3–36)-amide [PYY(3–36)-NH2]	significantly reduced food intake			~15	an order of magnitude more potent	29	42	more potent than Ser^13(PO3)-PYY(3–36)-NH2
